Reference: ChEMBL document CHEMBL4680181, “Identification of a 2,4-diaminopyrimidine scaffold targeting Trypanosoma brucei pteridine reductase 1 from the LIBRA compound library screening campaign” (Eur J Med Chem, 2020)
Active and inactive are the calls of the source. The rule behind the calls is not given here.

system: Trypanosoma brucei brucei; assay: Antitrypanosomal activity against bloodstream form of trypanosoma brucei brucei 427 assessed as potentiation index at 1 uM after 72 hrs in presence of MTX by resazurin staining based fluorescence assay; format: functional; conditions: not given
Summary of the method: (§1)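 Synergy index taken as the activity of test compound plus 4 μM MTX, divided by the summed activities of test compound alone and 4 μM MTX alone. Resazurin-based assay on T. brucei bloodstream forms.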

SMILES	Activity_index
Nc1cc(NCc2ccc(-c3ccccc3)cc2)nc(N)n1	2.3

system: Trypanosoma brucei brucei; assay: Antitrypanosomal activity against bloodstream form of trypanosoma brucei brucei 427 assessed as inhibition of parasitic growth at 4 uM after 72 hrs in presence of MTX by resazurin staining based fluorescence assay relative to control; format: functional; conditions: read-out: GI
Summary of the method: (§2)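 T. brucei bloodstream forms in a modified resazurin-based growth assay. EC50 (concentration inhibiting growth by 50%) obtained by nonlinear regression. Combination wells contained 4 μM MTX (methotrexate); single-agent MTX was run at 4 μM. Single-concentration tests used 10, 1 or 0.1 μM of test compound.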

SMILES	inhibition of growth at 4 µM [%]
CN(Cc1cnc2nc(N)nc(N)c2n1)c1ccc(C(=O)N[C@@H](CCC(=O)O)C(=O)O)cc1 [METHOTREXATE]	19

system: Trypanosoma brucei; assay: Inhibition of Trypanosoma brucei PTR1 at 50 uM using H2B as substrate preincubated for 10 mins followed by NADPH addition and measured up to 50 mins relative to control; conditions: time min <=60

SMILES	inhibition [%]
Nc1cc(OCc2ccccc2)nc(N)n1	> 85
O=C1CCCCCNCc2ccc(cc2)CNCCCCCC(=O)N(Cc2ccccc2)CCCCCCCCN1Cc1ccccc1	> 85
COc1ccccc1CNCc1ccc(CNCCCCCCCCCCCCNCc2ccc(CNCc3ccccc3OC)cc2)cc1	> 85
Cl.Fc1ccc(N(CCNCCCc2ccccc2)c2ccc(F)cc2)cc1	> 85
O=C1CCCCCNCc2ccc(cc2)Cc2ccc(cc2)CNCCCCCC(=O)N(Cc2ccccc2)CCCCCCCCN1Cc1ccccc1	> 85
Cn1cnc2c(N)nc(CCc3ccccc3)nc21	> 85

system: Trypanosoma brucei brucei; assay: Antitrypanosomal activity against bloodstream form of trypanosoma brucei brucei 427 assessed as potentiation index at 10 uM after 72 hrs in presence of MTX by resazurin staining based fluorescence assay; format: functional; conditions: not given; summary of the method: as §1

SMILES	Activity_index
Nc1cc(OCc2ccccc2)nc(N)n1	1.9
Cn1cnc2c(N)nc(CCc3ccccc3)nc21	1.7

system: Trypanosoma brucei brucei; assay: Antitrypanosomal activity against bloodstream form of trypanosoma brucei brucei 427 assessed as inhibition of parasitic growth at 0.1 uM after 72 hrs by resazurin staining based fluorescence assay relative to control; format: functional, organism-based; conditions: not given; summary of the method: as §2

SMILES	growth inhibition (GI)
O=C1CCCCCNCc2ccc(cc2)CNCCCCCC(=O)N(Cc2ccccc2)CCCCCCCCN1Cc1ccccc1	inactive
COc1ccccc1CNCc1ccc(CNCCCCCCCCCCCCNCc2ccc(CNCc3ccccc3OC)cc2)cc1	inactive
Cl.Fc1ccc(N(CCNCCCc2ccccc2)c2ccc(F)cc2)cc1	inactive
O=C1CCCCCNCc2ccc(cc2)Cc2ccc(cc2)CNCCCCCC(=O)N(Cc2ccccc2)CCCCCCCCN1Cc1ccccc1	inactive

system: Trypanosoma brucei brucei; assay: Antitrypanosomal activity against bloodstream form of trypanosoma brucei brucei 427 assessed as potentiation index at 0.1 uM after 72 hrs in presence of MTX by resazurin staining based fluorescence assay; format: functional; conditions: not given; summary of the method: as §1

SMILES	Activity_index
O=C1CCCCCNCc2ccc(cc2)CNCCCCCC(=O)N(Cc2ccccc2)CCCCCCCCN1Cc1ccccc1	1.4
COc1ccccc1CNCc1ccc(CNCCCCCCCCCCCCNCc2ccc(CNCc3ccccc3OC)cc2)cc1	1.1
Cl.Fc1ccc(N(CCNCCCc2ccccc2)c2ccc(F)cc2)cc1	1.1
O=C1CCCCCNCc2ccc(cc2)Cc2ccc(cc2)CNCCCCCC(=O)N(Cc2ccccc2)CCCCCCCCN1Cc1ccccc1	1.1

system: Trypanosoma brucei brucei; assay: Antitrypanosomal activity against bloodstream form of trypanosoma brucei brucei 427 assessed as inhibition of parasitic growth at 0.1 uM after 72 hrs in presence of MTX by resazurin staining based fluorescence assay relative to control; format: functional; conditions: read-out: GI; summary of the method: as §2

SMILES	inhibition of growth at 0.1 µM [%]
O=C1CCCCCNCc2ccc(cc2)CNCCCCCC(=O)N(Cc2ccccc2)CCCCCCCCN1Cc1ccccc1	43
COc1ccccc1CNCc1ccc(CNCCCCCCCCCCCCNCc2ccc(CNCc3ccccc3OC)cc2)cc1	46
Cl.Fc1ccc(N(CCNCCCc2ccccc2)c2ccc(F)cc2)cc1	46
O=C1CCCCCNCc2ccc(cc2)Cc2ccc(cc2)CNCCCCCC(=O)N(Cc2ccccc2)CCCCCCCCN1Cc1ccccc1	42

system: not listed separately; assay: Cytotoxicity against human A549 cells assessed as reduction in cell viability by Cell Titer-Glo assay; format: cell-based; conditions: not given
Summary of the method: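 A549 cells from DSMZ, grown in DMEM with 10% v/v FCS, 100 μg/mL streptomycin and 100 U/mL penicillin G. Viability read by CellTiter-Glo luminescence of cellular ATP, which scales with cell number. GI50 reported.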

SMILES	GI50 [µM]
Nc1cc(OCc2ccccc2)nc(N)n1	> 60
Nc1cc(NCc2ccc(-c3ccccc3)cc2)nc(N)n1	28.6

system: Trypanosoma brucei brucei; assay: Antitrypanosomal activity against bloodstream form of trypanosoma brucei brucei 427 assessed as inhibition of parasitic growth at 1 uM after 72 hrs by resazurin staining based fluorescence assay relative to control; format: functional, organism-based; conditions: not given; summary of the method: as §2

SMILES	growth inhibition (GI)
Nc1cc(NCc2ccc(-c3ccccc3)cc2)nc(N)n1	Active

system: Trypanosoma brucei brucei; assay: Antitrypanosomal activity against bloodstream form of trypanosoma brucei brucei 427 assessed as inhibition of parasitic growth at 10 uM after 72 hrs by resazurin staining based fluorescence assay relative to control; format: functional; conditions: not given; summary of the method: as §2

SMILES	growth inhibition (GI)
Nc1cc(OCc2ccccc2)nc(N)n1	inactive

same assay, conditions: read-out: GI

SMILES	inhibition of growth at 10 µM [%]
Nc1cc(NCc2ccc(-c3ccccc3)cc2)nc(N)n1	> 80

system: Trypanosoma brucei brucei; assay: Antitrypanosomal activity against bloodstream form of trypanosoma brucei brucei 427 assessed as reduction in parasitic growth after 72 hrs by resazurin staining based fluorescence assay; format: functional, organism-based; conditions: not given; summary of the method: as §2

SMILES	IC50
Nc1cc(OCc2ccccc2)nc(N)n1	Not Active
Cn1cnc2c(N)nc(CCc3ccccc3)nc21	Not Active

same assay, conditions: Trypanosoma brucei, 427, 72 h; read-out: IC50

SMILES	IC50 [µM]
O=C1CCCCCNCc2ccc(cc2)CNCCCCCC(=O)N(Cc2ccccc2)CCCCCCCCN1Cc1ccccc1	0.61
Nc1cc(NCc2ccc(-c3ccccc3)cc2)nc(N)n1	3.7
COc1ccccc1CNCc1ccc(CNCCCCCCCCCCCCNCc2ccc(CNCc3ccccc3OC)cc2)cc1	0.27
Cl.Fc1ccc(N(CCNCCCc2ccccc2)c2ccc(F)cc2)cc1	2.45
O=C1CCCCCNCc2ccc(cc2)Cc2ccc(cc2)CNCCCCCC(=O)N(Cc2ccccc2)CCCCCCCCN1Cc1ccccc1	0.58

system: Trypanosoma brucei brucei; assay: Antitrypanosomal activity against bloodstream form of trypanosoma brucei brucei 427 assessed as inhibition of parasitic growth at 10 uM after 72 hrs in presence of MTX by resazurin staining based fluorescence assay relative to control; format: functional; conditions: read-out: GI; summary of the method: as §2

SMILES	inhibition of growth at 10 µM [%]
Nc1cc(OCc2ccccc2)nc(N)n1	36
Cn1cnc2c(N)nc(CCc3ccccc3)nc21	56

target: T1, Pteridine reductase 1 (Leishmania major, UniProt Q01782); assay: Inhibition of Leishmania major PTR1 using H2B as substrate preincubated for 10 mins followed by NADPH addition and measured up to 50 mins relative to control; conditions: not given
T1 sequence (Q01782 whole entry): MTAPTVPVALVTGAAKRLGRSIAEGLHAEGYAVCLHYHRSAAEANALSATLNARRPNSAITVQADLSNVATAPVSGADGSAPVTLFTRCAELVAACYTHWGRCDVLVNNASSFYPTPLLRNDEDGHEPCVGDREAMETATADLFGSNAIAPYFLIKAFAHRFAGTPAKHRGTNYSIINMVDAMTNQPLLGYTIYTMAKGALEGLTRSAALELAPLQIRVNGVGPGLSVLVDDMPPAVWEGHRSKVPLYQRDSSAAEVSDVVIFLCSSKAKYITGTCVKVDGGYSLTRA
Summary of the method: (§3)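 Purified recombinant LmPTR1 or TbPTR1 in a coupled enzyme assay. Nine-point dose response from 0.5 to 100 μM. IC50, pIC50 and Hill slope from a 4-parameter logistic fit. Ki derived by the competitive model Ki = IC50/((S/Km)+1).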

SMILES	IC50 [µM]	Ki [µM]
Nc1cc(OCc2ccccc2)nc(N)n1	> 100	> 100
O=C1CCCCCNCc2ccc(cc2)CNCCCCCC(=O)N(Cc2ccccc2)CCCCCCCCN1Cc1ccccc1	> 100	> 100
Nc1cc(NCc2ccc(-c3ccccc3)cc2)nc(N)n1		15.3
COc1ccccc1CNCc1ccc(CNCCCCCCCCCCCCNCc2ccc(CNCc3ccccc3OC)cc2)cc1		37.2
Cl.Fc1ccc(N(CCNCCCc2ccccc2)c2ccc(F)cc2)cc1	> 100	> 100
O=C1CCCCCNCc2ccc(cc2)Cc2ccc(cc2)CNCCCCCC(=O)N(Cc2ccccc2)CCCCCCCCN1Cc1ccccc1		14.8
Cn1cnc2c(N)nc(CCc3ccccc3)nc21		12

target: not listed separately; assay: Inhibition of Trypanosoma brucei PTR1 using H2B as substrate preincubated for 10 mins followed by NADPH addition and measured up to 50 mins relative to control; conditions: read-out: Ki; summary of the method: as §3

SMILES	Ki [µM]
Nc1cc(OCc2ccccc2)nc(N)n1	0.6
O=C1CCCCCNCc2ccc(cc2)CNCCCCCC(=O)N(Cc2ccccc2)CCCCCCCCN1Cc1ccccc1	1.7
Nc1cc(NCc2ccc(-c3ccccc3)cc2)nc(N)n1	0.2
COc1ccccc1CNCc1ccc(CNCCCCCCCCCCCCNCc2ccc(CNCc3ccccc3OC)cc2)cc1	0.2
Cl.Fc1ccc(N(CCNCCCc2ccccc2)c2ccc(F)cc2)cc1	2.2
O=C1CCCCCNCc2ccc(cc2)Cc2ccc(cc2)CNCCCCCC(=O)N(Cc2ccccc2)CCCCCCCCN1Cc1ccccc1	2.7
Cn1cnc2c(N)nc(CCc3ccccc3)nc21	4.9

system: not listed separately; assay: Selectivity ratio Ki for inhibition of inhibition of Leishmania major PTR1 to Ki for inhibition of Trypanosoma brucei PTR1; conditions: not given
Summary of the method: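 Ki values for LmPTR1 and TbPTR1, each calculated from the coupled-assay IC50 with the competitive model Ki = IC50/((S/Km)+1).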

SMILES	Ratio Ki
Nc1cc(OCc2ccccc2)nc(N)n1	> 167
COc1ccccc1CNCc1ccc(CNCCCCCCCCCCCCNCc2ccc(CNCc3ccccc3OC)cc2)cc1	186
Cl.Fc1ccc(N(CCNCCCc2ccccc2)c2ccc(F)cc2)cc1	> 45

system: Trypanosoma brucei brucei; assay: Antitrypanosomal activity against bloodstream form of trypanosoma brucei brucei 427 assessed as inhibition of parasitic growth at 1 uM after 72 hrs in presence of MTX by resazurin staining based fluorescence assay relative to control; format: functional; conditions: read-out: GI; summary of the method: as §2

SMILES	inhibition of growth at 1 µM [%]
Nc1cc(NCc2ccc(-c3ccccc3)cc2)nc(N)n1	49

target: hERG (KCNH2) (Homo sapiens, UniProt Q12809); assay: Inhibition of human ERG at 10 uM by fluorescence polarization assay relative to control; conditions: not given
Sequence (Q12809 whole entry): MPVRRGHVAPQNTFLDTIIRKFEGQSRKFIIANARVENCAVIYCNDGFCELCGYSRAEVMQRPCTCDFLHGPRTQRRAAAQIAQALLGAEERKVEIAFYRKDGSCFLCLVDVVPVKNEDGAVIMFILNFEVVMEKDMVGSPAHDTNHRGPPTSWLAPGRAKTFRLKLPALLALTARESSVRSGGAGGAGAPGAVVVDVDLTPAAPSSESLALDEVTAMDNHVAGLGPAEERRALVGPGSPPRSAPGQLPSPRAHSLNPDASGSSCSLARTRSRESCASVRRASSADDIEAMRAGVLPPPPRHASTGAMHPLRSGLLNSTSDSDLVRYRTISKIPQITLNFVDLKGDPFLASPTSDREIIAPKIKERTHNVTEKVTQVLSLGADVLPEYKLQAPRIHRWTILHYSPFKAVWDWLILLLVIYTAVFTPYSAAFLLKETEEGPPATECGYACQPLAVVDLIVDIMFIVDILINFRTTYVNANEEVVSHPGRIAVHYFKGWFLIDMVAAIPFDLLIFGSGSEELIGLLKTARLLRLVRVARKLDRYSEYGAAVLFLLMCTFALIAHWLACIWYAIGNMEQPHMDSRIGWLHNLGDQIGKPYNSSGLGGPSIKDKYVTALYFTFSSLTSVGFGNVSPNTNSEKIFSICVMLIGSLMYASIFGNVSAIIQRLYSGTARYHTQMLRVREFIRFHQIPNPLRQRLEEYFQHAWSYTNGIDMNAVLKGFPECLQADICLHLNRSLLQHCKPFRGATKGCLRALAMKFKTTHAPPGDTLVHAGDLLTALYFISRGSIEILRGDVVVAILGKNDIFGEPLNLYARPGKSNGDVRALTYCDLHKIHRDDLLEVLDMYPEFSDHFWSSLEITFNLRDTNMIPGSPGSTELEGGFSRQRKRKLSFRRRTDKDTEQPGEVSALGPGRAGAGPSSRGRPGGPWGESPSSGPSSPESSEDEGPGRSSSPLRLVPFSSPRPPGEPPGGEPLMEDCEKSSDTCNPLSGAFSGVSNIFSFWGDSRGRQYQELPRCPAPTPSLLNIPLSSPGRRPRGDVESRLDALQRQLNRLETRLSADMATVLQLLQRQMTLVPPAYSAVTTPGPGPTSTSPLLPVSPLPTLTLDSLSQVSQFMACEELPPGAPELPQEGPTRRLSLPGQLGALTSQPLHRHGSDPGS
Summary of the method: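 hERG inhibition measured by fluorescence polarization (Predictor hERG assay), with compound at 10 μM.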

SMILES	inhibition at 10 µM [%]
Nc1cc(OCc2ccccc2)nc(N)n1	< 30

target: CYP2D6 (Homo sapiens, UniProt P10635); assay: Inhibition of CYP2D6 (unknown origin) at 10 uM by P450-Glo assay relative to control; format: ADME; conditions: not given
Sequence (P10635 whole entry): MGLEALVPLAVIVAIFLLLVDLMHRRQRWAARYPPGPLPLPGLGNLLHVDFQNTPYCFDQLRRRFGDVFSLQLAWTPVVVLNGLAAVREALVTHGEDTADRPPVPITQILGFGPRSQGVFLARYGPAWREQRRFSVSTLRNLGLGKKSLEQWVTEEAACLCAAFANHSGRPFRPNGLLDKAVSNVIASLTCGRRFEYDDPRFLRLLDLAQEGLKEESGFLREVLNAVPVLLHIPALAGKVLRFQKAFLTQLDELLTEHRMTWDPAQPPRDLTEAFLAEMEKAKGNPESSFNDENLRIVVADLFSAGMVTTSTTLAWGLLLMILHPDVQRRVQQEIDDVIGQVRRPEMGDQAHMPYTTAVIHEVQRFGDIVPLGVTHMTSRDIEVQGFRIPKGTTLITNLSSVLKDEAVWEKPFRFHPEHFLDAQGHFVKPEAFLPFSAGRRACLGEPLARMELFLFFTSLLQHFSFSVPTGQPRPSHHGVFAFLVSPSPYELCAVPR
Summary of the method: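 CYP2D6 inhibition measured in the P450-Glo luminescent platform, with compound at 10 μM.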

SMILES	inhibition at 10 µM [%]
Nc1cc(OCc2ccccc2)nc(N)n1	< 30

system: not listed separately; assay: Cytotoxicity against human THP-1 cells assessed as reduction in cell viability by MTT assay; format: cell-based; conditions: not given

SMILES	CC50 [µM]
Nc1cc(OCc2ccccc2)nc(N)n1	> 60
Nc1cc(NCc2ccc(-c3ccccc3)cc2)nc(N)n1	< 25
